From PMC7785655 (Toxicology, 2020)
Read-outs that look alike come from different tables or passages of the source.

Legend:
[1] = tested on: primary human hepatocytes; details: cited from earlier work
[2] = Drug recovery from 2D cultures or LAMPS chip effluent; assay type: in vitro ADME, human; details: human; for recovery: primary human hepatocytes, 2D cultures or LAMPS chips
In short: (§1)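 Hepatocytes were seeded from thaw at 2.75×10^6 cells/mL into fibronectin/collagen I-coated chips or 96-well plates, then overlaid with THP-1, EA.hy926 and LX-2 cells. Drugs in 0.1% DMSO vehicle were added on day 0. Chips were perfused at 15 μL/hour, and 2D media were exchanged daily for up to 10 days. Drugs in effluent or medium were quantified by LC-MS/MS and expressed as % of starting concentration. Values are mean±SEM, n=3–9.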

[3] = as above; assay type: in vitro ADME; details: human, iCell hepatocytes
In short: as §1

[4] = tested on: primary human hepatocytes; assay: as above; assay type: in vitro ADME; details: primary human hepatocytes; effect most pronounced for these drugs
In short: as §1

[5] = tested on: primary human hepatocytes; assay: Drug effects on viability and function; assay type: cell-based; details: both laboratories
[6] = tested on: primary human hepatocytes; assay: Drug effects on viability and function in 2D monolayer cultures; assay type: cell-based; details: day 10; 2D cultures with primary hepatocytes; Tolcapone 88 μM, Trovafloxacin 150 μM, LPS 1 μg/mL
[7] = Tolcapone 88 μM, 5 days, vs No Treatment
[8] = 2D monolayer-cultured primary human hepatocytes

SMILES	recovery [2] [%]	recovery [3] [%]	recovery ([3]; LAMPS chips and 2D monolayer) [%]	recovery in LAMPS chips compared with 2D monolayer cultures [4]	cell viability [6]	also measured
Cn1c(=O)c2c(ncn2C)n(C)c1=O [Caffeine]	~100					effect on LDH levels ([1]; Caffeine 600 μM, previous study in Laboratory 2, different donor hepatocytes, ref Vernetti et al. 2016): reduced; effect on albumin [1]: without significant effect; effect on urea [1]: without significant effect
CCc1ccc(CCOc2ccc(CC3SC(=O)NC3=O)cc2)nc1 (centres unmarked) [Pioglitazone]		10 to 40	~100	lower recovery than 2D monolayer cultures		
CN(CCOc1ccc(CC2SC(=O)NC2=O)cc1)c1ccccn1 (centres unmarked) [Rosiglitazone]		10 to 40	~100			
Cc1ccc(C(=O)c2cc(O)c(O)c([N+](=O)[O-])c2)cc1 [Tolcapone]		10 to 40	~100		pronounced effects	albumin production [5, 7]: statistically significant decrease; urea production [5, 7]: statistically significant decrease
Cc1c(C)c2c(c(C)c1O)CCC(C)(COc1ccc(CC3SC(=O)NC3=O)cc1)O2 (centres unmarked) [Troglitazone]		10 to 40	~100	lower recovery than 2D monolayer cultures		recovery at 28 µM [2, 8]: > 10%; recovery at 1 day, 28 µM [2, 8]: < 1%
N[C@@H]1[C@H]2CN(c3nc4c(cc3F)c(=O)c(C(=O)O)cn4-c3ccc(F)cc3F)C[C@@H]12 [Trovafloxacin]	~100				pronounced effects	effect on LDH ([5]; Trovafloxacin 150 μM): significant effects; effect on albumin ([5]; Trovafloxacin 150 μM): significant effects
